Laboratory results as given in ChEMBL document CHEMBL4706527, “Identification of novel quinoline analogues bearing thiazolidinones as potent kinase inhibitors for the treatment of colorectal cancer” (Eur J Med Chem, 2020).
pIC50: −log10 of the molar value. Each block holds one compound with its values, some of them ahead of it. Calls of active or inactive are those of the source. The calls are words filed in the database; no cut-off is given here.

Legend:
HT-29 [1] = assay: cells; details: Homo sapiens
HT-29 [2] = assay: Cell cycle arrest in human HT-29 cells assessed as accumulation in G2/M phase at 0.3 ug/ml incubated for 48 hrs by propidium iodide base flow cytometry analysis (reference value: 2.4%); assay type: functional; details: dose 0.3 µg/ml
[3] = biological target: T1, Hepatocyte growth factor receptor (Homo sapiens, UniProt P08581); assay: Inhibition of c-Met (unknown origin) using FAM-labelled peptide and ATP incubated for 10 mins by mobility shift assay
HT-29 [4] = assay: Cell cycle arrest in human HT-29 cells assessed as accumulation in G0/G1 phase at 0.3 ug/ml incubated for 48 hrs by propidium iodide base flow cytometry analysis (reference value: 71.6%); assay type: functional; details: dose 0.3 µg/ml
HT-29 [5] = assay: Cytotoxicity against human HT-29 cells assessed as reduction in cell viability measured at 0.56 to 1.67 microg/ml by IncuCyte live-cell imaging assay; details: dose 0.56-1.67 µg/ml, TDE = time-dependent effect
HT-29 [6] = assay: Antiproliferative activity against human HT-29 cells assessed as dead cells by measuring green fluorescent cells at 1 to 3 ug/mL by IncuCyte live-cell imaging assay; assay type: functional, cell-based
Procedure, shortened: (§1)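 HT-29 cells (5×10^3/well) in DMEM with 10% FBS, cultured 24 h at 37 °C, 5% CO2, then treated with graded concentrations of compound; 0.1% DMSO vehicle control. YOYO-1 iodide DNA dye added; green-fluorescent cells counted as dead, imaged every 2 h for 72 h in an IncuCyte system. Three replicates; mean ± SD of three independent experiments.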

[7] = biological target: Macrophage-stimulating protein receptor (Homo sapiens, UniProt Q04912); assay: Inhibition of Ron (unknown origin) using FAM-labelled peptide and ATP incubated for 10 mins by mobility shift assay
[8] = biological target: Proto-oncogene tyrosine-protein kinase Src (Homo sapiens, UniProt P12931); assay: Inhibition of c-Src (unknown origin) using FAM-labelled peptide and ATP incubated for 10 mins by mobility shift assay
HT-29 [9] = assay: Cell cycle arrest in human HT-29 cells assessed as accumulation in G0/G1 phase at 1 ug/ml incubated for 48 hrs by propidium iodide base flow cytometry analysis (reference value: 71.6%); assay type: functional; details: dose 1 µg/ml
HT-29 [10] = assay: Cytotoxicity against human HT-29 cells assessed as reduction in cell viability measured after 36 hrs by MTT assay; assay type: functional, cell-based; details: dose 0.56-1.67 µg/ml
[11] = biological target: Serine/threonine-protein kinase B-raf (Homo sapiens, UniProt P15056); assay: Inhibition of B-Raf (unknown origin) by mobility shift assay
[12] = biological target: Platelet-derived growth factor receptor alpha (Homo sapiens, UniProt P16234); assay: Inhibition of PDGFR alpha (unknown origin) by mobility shift assay
[13] = biological target: Mast/stem cell growth factor receptor Kit (Homo sapiens, UniProt P10721); assay: Inhibition of c-Kit (unknown origin) using FAM-labelled peptide and ATP incubated for 10 mins by mobility shift assay
HT-29 [14] = assay: Cytotoxicity against human HT-29 cells assessed as reduction in cell viability at 5 ug/mL by MTT assay; assay type: functional, cell-based; details: dose 5.0 µg/ml
[15] = biological target: Insulin-like growth factor 1 receptor (Homo sapiens, UniProt P08069); assay: Inhibition of IGF1R (unknown origin) by mobility shift assay
[16] = biological target: T1, Hepatocyte growth factor receptor; assay: Inhibition of c-Met (unknown origin) using FAM-labelled peptide and ATP incubated for 10 mins by mobility shift assay relative to control
HT-29 [17] = assay: Cell cycle arrest in human HT-29 cells assessed as accumulation in G0/G1 phase at 3 ug/ml incubated for 48 hrs by propidium iodide base flow cytometry analysis (reference value: 71.6%); assay type: functional; details: dose 3 µg/ml
HT-29 [18] = assay: Cell cycle arrest in human HT-29 cells assessed as accumulation in S phase at 3 ug/ml incubated for 48 hrs by propidium iodide base flow cytometry analysis (reference value: 22.4%); assay type: functional; details: dose 3 µg/ml
HT-29 [19] = assay: Antiproliferative activity against human HT-29 cells assessed as dead cells by measuring green fluorescent cells at 5 ug/mL for 72 hrs by IncuCyte live-cell imaging assay; assay type: functional, cell-based; details: dose 5.0 µg/ml
Procedure, shortened: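 HT-29 cells (5×10^3 per well) in DMEM with 10% FBS at 37 °C, 5% CO2; compound added after 24 h culture. YOYO-1 iodide added, green-fluorescent cells counted as dead; live-cell imaging every 2 h for 72 h; three replicates; mean ± SD of three independent experiments.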

HT-29 [20] = assay: Cell cycle arrest in human HT-29 cells assessed as accumulation in S phase at 0.3 ug/ml incubated for 48 hrs by propidium iodide base flow cytometry analysis (reference value: 22.4%); assay type: functional; details: dose 0.3 µg/ml
FHC [21] = assay: Antiproliferative activity aganist human FHC at 10 ug/ml measured after 72 hrs by MTT assay; assay type: cell-based; details: at 10 µg/mL
[22] = biological target: T2, Tyrosine-protein kinase receptor UFO (Homo sapiens, UniProt P30530); assay: Inhibition of AXL (unknown origin) using FAM-labelled peptide and ATP incubated for 10 mins by mobility shift assay
T2 sequence (P30530 whole entry): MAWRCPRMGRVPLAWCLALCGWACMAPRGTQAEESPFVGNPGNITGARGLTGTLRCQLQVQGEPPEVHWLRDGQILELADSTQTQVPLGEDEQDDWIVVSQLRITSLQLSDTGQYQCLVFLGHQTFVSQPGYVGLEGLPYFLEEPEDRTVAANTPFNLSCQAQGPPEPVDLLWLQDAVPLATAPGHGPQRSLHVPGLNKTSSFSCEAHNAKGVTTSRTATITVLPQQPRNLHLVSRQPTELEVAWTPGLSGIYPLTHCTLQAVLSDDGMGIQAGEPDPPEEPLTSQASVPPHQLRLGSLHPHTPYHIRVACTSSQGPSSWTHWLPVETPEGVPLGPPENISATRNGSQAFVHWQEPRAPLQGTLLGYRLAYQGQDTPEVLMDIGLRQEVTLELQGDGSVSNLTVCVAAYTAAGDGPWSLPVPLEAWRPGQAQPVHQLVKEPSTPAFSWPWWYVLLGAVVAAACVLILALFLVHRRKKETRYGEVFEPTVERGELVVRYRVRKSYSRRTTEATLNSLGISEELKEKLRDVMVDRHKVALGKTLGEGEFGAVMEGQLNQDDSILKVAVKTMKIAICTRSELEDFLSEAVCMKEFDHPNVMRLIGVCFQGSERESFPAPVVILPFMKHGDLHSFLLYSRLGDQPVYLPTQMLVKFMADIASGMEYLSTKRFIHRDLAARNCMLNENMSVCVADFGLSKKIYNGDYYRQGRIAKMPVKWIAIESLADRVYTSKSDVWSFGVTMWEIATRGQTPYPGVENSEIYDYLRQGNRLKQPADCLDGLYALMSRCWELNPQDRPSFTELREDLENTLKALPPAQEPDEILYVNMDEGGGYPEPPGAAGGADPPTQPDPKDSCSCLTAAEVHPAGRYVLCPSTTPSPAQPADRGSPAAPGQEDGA

HT-29 [23] = assay: Cell cycle arrest in human HT-29 cells assessed as accumulation in G2/M phase at 3 ug/ml incubated for 48 hrs by propidium iodide base flow cytometry analysis (reference value: 2.4%); assay type: functional; details: dose 3 µg/ml
FHC [24] = assay: Cytotoxicity aganist human FHC at 10 ug/ml measured after 72 hrs by IncuCyte live-cell imaging assay
HT-29 [25] = assay: Antiproliferative activity against human HT-29 cells assessed as dead cells by measuring green fluorescent cells for 48 to 72 hrs by IncuCyte live-cell imaging assay; assay type: functional, cell-based
Procedure, shortened: as §1

HT-29 [26] = assay: Cell cycle arrest in human HT-29 cells assessed as accumulation in G2/M phase at 1 ug/ml incubated for 48 hrs by propidium iodide base flow cytometry analysis (reference value: 2.4%); assay type: functional; details: dose 1 µg/ml
HT-29 [27] = assay: Cell cycle arrest in human HT-29 cells assessed as accumulation in S phase at 1 ug/ml incubated for 48 hrs by propidium iodide base flow cytometry analysis (reference value: 22.4%); assay type: functional; details: dose 1 µg/ml
FHC [28] = assay: Cytotoxicity aganist human FHC at 0.19 ug/ml measured after 72 hrs by IncuCyte live-cell imaging assay

T1 sequence (P08581 whole entry): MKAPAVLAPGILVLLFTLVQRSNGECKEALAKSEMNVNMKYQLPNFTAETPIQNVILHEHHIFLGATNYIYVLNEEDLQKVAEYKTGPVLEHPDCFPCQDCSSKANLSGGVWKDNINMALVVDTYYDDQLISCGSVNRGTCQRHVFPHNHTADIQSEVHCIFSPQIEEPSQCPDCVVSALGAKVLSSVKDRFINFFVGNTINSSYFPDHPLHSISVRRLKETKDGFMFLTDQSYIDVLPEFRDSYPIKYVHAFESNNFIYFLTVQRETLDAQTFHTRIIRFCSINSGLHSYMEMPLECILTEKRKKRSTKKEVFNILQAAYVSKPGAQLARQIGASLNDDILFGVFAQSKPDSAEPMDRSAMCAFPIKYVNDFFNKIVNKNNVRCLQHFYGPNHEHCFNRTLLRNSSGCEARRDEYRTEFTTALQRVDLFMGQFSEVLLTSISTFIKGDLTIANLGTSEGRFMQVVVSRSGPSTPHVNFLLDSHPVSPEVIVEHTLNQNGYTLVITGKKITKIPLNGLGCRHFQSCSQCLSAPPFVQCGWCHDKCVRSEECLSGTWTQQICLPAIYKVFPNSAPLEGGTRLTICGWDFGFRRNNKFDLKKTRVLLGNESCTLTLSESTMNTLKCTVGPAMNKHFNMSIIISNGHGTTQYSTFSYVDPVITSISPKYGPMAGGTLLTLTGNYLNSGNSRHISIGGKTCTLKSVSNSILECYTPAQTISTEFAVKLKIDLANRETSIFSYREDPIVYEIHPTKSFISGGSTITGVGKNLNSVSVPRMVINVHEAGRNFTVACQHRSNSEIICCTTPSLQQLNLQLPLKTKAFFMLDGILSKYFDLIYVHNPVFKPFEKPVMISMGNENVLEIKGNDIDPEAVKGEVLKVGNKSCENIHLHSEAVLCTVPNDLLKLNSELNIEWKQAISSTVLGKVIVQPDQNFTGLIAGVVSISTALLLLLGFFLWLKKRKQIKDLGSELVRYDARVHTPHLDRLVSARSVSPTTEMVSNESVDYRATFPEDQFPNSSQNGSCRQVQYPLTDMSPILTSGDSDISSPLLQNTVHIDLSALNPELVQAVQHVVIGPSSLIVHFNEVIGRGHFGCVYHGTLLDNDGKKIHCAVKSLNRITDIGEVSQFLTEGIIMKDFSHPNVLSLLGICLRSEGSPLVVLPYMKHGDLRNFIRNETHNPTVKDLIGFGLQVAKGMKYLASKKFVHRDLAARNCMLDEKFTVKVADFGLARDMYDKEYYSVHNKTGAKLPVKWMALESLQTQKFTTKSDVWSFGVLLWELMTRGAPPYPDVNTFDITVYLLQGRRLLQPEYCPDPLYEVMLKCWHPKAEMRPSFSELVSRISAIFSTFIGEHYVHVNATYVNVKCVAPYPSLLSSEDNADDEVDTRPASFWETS
Mast/stem cell growth factor receptor Kit, sequence (P10721 whole entry): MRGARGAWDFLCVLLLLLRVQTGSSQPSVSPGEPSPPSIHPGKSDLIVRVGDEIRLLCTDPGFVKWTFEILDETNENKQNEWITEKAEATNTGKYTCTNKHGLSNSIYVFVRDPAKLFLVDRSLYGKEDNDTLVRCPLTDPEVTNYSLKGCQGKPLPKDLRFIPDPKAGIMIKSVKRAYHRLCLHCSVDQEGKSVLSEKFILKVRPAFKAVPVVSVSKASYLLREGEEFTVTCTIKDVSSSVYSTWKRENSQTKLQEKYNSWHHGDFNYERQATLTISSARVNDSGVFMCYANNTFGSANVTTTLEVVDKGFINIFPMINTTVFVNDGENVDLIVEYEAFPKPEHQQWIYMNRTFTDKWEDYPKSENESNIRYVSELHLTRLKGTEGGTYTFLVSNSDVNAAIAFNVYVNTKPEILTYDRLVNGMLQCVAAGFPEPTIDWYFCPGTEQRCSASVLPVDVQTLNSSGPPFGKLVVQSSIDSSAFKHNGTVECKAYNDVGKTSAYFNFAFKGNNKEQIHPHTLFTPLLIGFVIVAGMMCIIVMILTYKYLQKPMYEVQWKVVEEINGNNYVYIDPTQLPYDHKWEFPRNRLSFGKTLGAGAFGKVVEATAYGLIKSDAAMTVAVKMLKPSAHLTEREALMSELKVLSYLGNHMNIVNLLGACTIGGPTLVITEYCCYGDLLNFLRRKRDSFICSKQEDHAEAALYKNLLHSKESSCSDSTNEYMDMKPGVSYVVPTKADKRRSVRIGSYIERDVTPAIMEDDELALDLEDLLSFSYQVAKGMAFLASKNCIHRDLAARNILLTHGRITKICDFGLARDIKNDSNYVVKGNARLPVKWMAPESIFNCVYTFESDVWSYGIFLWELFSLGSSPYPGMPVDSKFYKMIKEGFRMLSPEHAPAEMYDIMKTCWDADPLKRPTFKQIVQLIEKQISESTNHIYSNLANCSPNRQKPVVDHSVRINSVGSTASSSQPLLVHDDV
Macrophage-stimulating protein receptor, sequence (Q04912 25-304 limits assumed): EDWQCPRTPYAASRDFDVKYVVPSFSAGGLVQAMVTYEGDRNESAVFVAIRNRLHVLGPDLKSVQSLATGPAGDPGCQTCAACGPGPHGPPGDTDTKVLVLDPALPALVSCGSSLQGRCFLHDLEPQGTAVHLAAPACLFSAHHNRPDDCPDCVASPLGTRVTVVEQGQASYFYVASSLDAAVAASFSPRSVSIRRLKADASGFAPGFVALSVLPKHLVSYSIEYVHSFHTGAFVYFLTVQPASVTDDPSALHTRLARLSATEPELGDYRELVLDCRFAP
Macrophage-stimulating protein receptor, sequence (Q04912 310-1400 limits assumed): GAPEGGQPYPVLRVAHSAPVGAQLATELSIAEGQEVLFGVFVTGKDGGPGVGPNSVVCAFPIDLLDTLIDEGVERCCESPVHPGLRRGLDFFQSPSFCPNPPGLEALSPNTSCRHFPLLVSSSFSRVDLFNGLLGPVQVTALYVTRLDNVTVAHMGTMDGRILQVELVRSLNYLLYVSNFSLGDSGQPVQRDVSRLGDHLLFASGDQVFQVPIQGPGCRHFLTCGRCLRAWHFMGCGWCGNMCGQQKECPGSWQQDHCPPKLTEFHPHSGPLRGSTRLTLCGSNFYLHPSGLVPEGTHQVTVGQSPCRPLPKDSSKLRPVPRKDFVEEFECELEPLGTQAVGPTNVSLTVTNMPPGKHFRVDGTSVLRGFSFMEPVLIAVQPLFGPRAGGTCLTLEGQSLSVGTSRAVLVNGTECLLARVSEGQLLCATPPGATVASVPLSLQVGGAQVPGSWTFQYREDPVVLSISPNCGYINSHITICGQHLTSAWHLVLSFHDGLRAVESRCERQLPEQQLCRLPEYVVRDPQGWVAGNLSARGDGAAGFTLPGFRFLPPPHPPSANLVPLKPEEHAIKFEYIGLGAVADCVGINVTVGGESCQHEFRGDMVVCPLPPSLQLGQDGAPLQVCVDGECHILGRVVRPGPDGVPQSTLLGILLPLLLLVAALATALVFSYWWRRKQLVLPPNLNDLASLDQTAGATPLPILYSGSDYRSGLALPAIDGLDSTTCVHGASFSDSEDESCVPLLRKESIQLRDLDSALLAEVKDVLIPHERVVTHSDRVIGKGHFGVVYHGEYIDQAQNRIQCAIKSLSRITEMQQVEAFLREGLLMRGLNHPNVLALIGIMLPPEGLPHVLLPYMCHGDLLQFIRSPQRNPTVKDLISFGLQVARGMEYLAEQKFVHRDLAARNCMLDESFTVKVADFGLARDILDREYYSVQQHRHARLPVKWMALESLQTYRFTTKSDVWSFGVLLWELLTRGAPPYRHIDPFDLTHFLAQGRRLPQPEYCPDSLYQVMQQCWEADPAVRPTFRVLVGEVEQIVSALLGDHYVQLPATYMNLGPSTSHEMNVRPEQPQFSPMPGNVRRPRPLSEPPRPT
Platelet-derived growth factor receptor alpha, sequence (P16234 whole entry): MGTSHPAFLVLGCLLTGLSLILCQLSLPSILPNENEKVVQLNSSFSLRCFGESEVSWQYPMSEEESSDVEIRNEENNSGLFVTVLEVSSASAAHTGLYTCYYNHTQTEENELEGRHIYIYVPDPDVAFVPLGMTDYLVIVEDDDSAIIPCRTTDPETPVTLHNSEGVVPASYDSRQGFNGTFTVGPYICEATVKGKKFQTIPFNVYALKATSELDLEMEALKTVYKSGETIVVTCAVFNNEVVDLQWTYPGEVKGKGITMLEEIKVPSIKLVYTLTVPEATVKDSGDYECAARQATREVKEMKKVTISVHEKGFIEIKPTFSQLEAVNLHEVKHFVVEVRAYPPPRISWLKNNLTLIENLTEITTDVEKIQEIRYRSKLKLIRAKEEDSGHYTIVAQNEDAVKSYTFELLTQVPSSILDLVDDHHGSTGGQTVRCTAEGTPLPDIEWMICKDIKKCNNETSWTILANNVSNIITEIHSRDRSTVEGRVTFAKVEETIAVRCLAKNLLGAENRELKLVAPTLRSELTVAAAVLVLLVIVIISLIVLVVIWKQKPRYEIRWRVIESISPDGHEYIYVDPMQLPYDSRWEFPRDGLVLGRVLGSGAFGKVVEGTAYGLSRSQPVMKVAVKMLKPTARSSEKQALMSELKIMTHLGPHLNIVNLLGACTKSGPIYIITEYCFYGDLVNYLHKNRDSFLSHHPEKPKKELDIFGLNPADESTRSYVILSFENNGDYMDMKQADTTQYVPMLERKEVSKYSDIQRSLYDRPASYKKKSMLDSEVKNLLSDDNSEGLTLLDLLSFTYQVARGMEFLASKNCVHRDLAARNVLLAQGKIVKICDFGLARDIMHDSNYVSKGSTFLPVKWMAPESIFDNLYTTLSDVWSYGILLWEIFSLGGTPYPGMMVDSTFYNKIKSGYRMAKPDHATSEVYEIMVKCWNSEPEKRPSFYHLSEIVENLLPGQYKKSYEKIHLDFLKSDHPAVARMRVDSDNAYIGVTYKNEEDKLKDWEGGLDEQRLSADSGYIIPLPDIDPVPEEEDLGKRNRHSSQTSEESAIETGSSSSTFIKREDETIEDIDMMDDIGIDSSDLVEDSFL

pIC50 (HT-29 [1]): 6.41
Compound: COc1cc2c(Sc3ccc(NC(=O)NN4C(=O)CSC4c4c(F)cccc4F)cc3)ccnc2cc1OCC1CCN(C(=O)NC(C)C)CC1 (configuration not stated)

pIC50 (HT-29 [1]): 6.38
Compound: COc1cc2c(Sc3ccc(NC(=O)NN4C(=O)CSC4c4c(F)cccc4F)cc3)ccnc2cc1OC1CCN(C(=O)NC(C)C)CC1 (configuration not stated)

pIC50 (HT-29 [1]): 6.39
Compound: COc1cc2c(Oc3ccc(NC(=O)NN4C(=O)CSC4c4ccccc4F)cc3)ccnc2cc1OC1CCN(C(=O)NC(C)C)CC1 (configuration not stated)

pIC50 (HT-29 [1]): 5.18
Compound: COc1cc2c(Oc3ccc(NC(=O)NN4C(=O)CSC4c4ccc(F)cc4)cc3)ccnc2cc1OC1CCN(C(=O)NCc2ccccc2)CC1 (configuration not stated)

pIC50 (HT-29 [1]): 5.97
Compound: COc1cc2c(Oc3ccc(NC(=O)NN4C(=O)CSC4c4ccc(F)c(F)c4)cc3)ccnc2cc1OC1CCN(C(=O)NC(C)C)CC1 (configuration not stated)

pIC50 (HT-29 [1]): 5.90
Compound: COc1cc2c(Oc3ccc(NC(=O)NN4C(=O)CSC4c4ccccc4)cc3)ccnc2cc1OC1CCN(C(=O)NC(C)C)CC1 (configuration not stated)

pIC50 (HT-29 [1]): < 5.00
Compound: COc1cc2c(Oc3cccc(NC(=O)NN4C(=O)CSC4c4c(F)cccc4F)c3)ccnc2cc1OC1CCN(C(=O)NC(C)C)CC1 (configuration not stated)

pIC50 (HT-29 [1]): 6.17
Compound: COc1cc2c(Oc3ccc(NC(=O)NN4C(=O)CSC4c4cccc(F)c4)cc3)ccnc2cc1OC1CCN(C(=O)NC(C)C)CC1 (configuration not stated)

pIC50 (HT-29 [1]): 6.02
Compound: COc1cc2c(Oc3ccc(NC(=O)NN4C(=O)CSC4c4ccc(F)cc4F)cc3)ccnc2cc1OC1CCN(C(=O)NC(C)C)CC1 (configuration not stated)

pIC50 (HT-29 [1]): < 5.00
Compound: COc1cc2nccc(Sc3ccc(NC(=O)NN4C(=O)CSC4c4c(F)cccc4F)cc3)c2cc1OCC1CCN(C(=O)NC(C)C)CC1 (configuration not stated)

pIC50 (HT-29 [1]): < 5.00
Compound: COc1cc2c(Sc3ccc(NC(=O)NN4C(=O)CSC4c4c(F)cccc4F)cc3)ccnc2cc1OC1CCCN(C(=O)NC(C)C)C1 (configuration not stated)

Compound: COc1cc2c(Oc3ccc(NC(=O)NN4C(=O)CSC4c4c(F)cccc4F)cc3)ccnc2cc1OC1CCN(C(=O)NC(C)C)CC1 (configuration not stated)
Activity (HT-29 [2]): 3.8%
pIC50 [3]: 6.42
Activity (HT-29 [4]): 71.3%
Activity (HT-29 [5]): Tde
Activity (HT-29 [6]; dose 1-3 µg/ml, time 48-72 hrs, TDE = time-dependent effect): Tde
pIC50 [7]: 6.91
pIC50 [8]: 6.38
Activity (HT-29 [9]): 71.5%
Activity (HT-29 [10]): Dose-dependent effect
pIC50 [11]: < 5.00
pIC50 [12]: 6.42
pIC50 (HT-29 [1]): 6.51
pIC50 [13]: < 5.00
Activity (HT-29 [14]): Active
pIC50 [15]: < 5.00
pIC50 [16]: 6.42
Activity (HT-29 [17]): 71.2%
Activity (HT-29 [18]): 18.3%
Activity (HT-29 [19]): Active
Activity (HT-29 [20]): 19.7%
Activity (FHC [21]): 26.7%
pIC50 [22]: 6.20
Activity (HT-29 [23]): 4.4%
Activity (FHC [24]): Toxic
Activity (HT-29 [25]; dose 1-3 µg/ml, time 48-72 hrs): Dose-dependent effect
Activity (HT-29 [26]): 4.3%
Activity (HT-29 [27]): 20.3%

pIC50 (HT-29 [1]): 5.77
Compound: CCCCNC(=O)N1CCC(Oc2cc3nccc(Oc4ccc(NC(=O)NN5C(=O)CSC5c5ccc(F)cc5)cc4)c3cc2OC)CC1 (configuration not stated)

pIC50 (HT-29 [1]): 6.07
Compound: COc1cc2c(Oc3ccc(NC(=O)NN4C(=O)CSC4c4ccc(F)cc4)cc3)ccnc2cc1OC1CCN(C(=O)NC(C)C)CC1 (configuration not stated)

pIC50 (HT-29 [1]): 5.25
Compound: COc1cc2c(Sc3ccc(NC(=O)NN4C(=O)CSC4c4c(F)cccc4F)cc3)cc(N)nc2cc1OC1CCN(C(=O)NC(C)C)CC1 (configuration not stated)

pIC50 (HT-29 [1]): 6.04
Compound: COc1cc2c(Oc3ccc(NC(=O)NN4C(=O)CSC4c4c(F)cc(F)cc4F)cc3)ccnc2cc1OC1CCN(C(=O)NC(C)C)CC1 (configuration not stated)

pIC50 (HT-29 [1]): 5.65
Compound: CCNC(=O)N1CCC(Oc2cc3nccc(Oc4ccc(NC(=O)NN5C(=O)CSC5c5ccc(F)cc5)cc4)c3cc2OC)CC1 (configuration not stated)

Compound: CNC(=O)c1cc(Oc2ccc(NC(=O)Nc3ccc(Cl)c(C(F)(F)F)c3)c(F)c2)ccn1 [REGORAFENIB]
Activity (FHC [28]): Toxic
AC50 (HT-29 [6]): Active
Activity (HT-29 [10]): inactive
pIC50 (HT-29 [1]): 5.54
Activity (HT-29 [14]): inactive
Activity (HT-29 [17]): 78.5%
Activity (HT-29 [18]): 15.7%
Activity (HT-29 [19]): Active
Activity (FHC [21]): 13.5%
Activity (HT-29 [23]): 2%
Activity (FHC [24]): Toxic
Activity (HT-29 [25]): Active

pIC50 (HT-29 [1]): 5.47
Compound: COc1cc2c(Oc3ccc(NC(=O)NN4C(=O)CSC4c4ccc(F)cc4)cc3)ccnc2cc1OC1CCN(C(=O)NC2CCCCC2)CC1 (configuration not stated)

pIC50 (HT-29 [1]): 6.10
Compound: COc1cc2c(Oc3ccc(NC(=O)NN4C(=O)CSC4c4cccc(F)c4F)cc3)ccnc2cc1OC1CCN(C(=O)NC(C)C)CC1 (configuration not stated)
